High-throughput results from PubChem BioAssay.
Ecoli rRNA inh = inhibitors of bacterial rRNA selective over humanized ribosomes | E. coli WT GFP vs humanized-ribosome RFP mutants, fluorescence, 24 h; hits give low values; DMSO median 0, no signal -100 | GFP signal change (wild-type ribosome), % (concentration not given with the values) | 350,000 tested, 1.6% active | AID 720706;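 active = significant combined selectivity score with lowered wild-type GFP, culture density cut under 30%, mutant RFP and density less affected; inactive = any of these conditions unmet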
DENV2 CPE = DENV2-induced cell death inhibition | 350,000 tested, 1.7% active | CPE inhibition, % at 9.99 µM | DENV2-infected cells, cytopathic effect rescue, plate reader | AID 651640; in the data active = CPE inhibition above about 20%, passing the limit was not always enough; inconclusive = no clear call, values can overlap the other calls; tested in BHK-21 cells;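 also: 0% = median of neutral control wells and 100% = median of positive control wells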
PGC1a acetyl inh = modulators of PGC1a acetylation; AID 651687; U2OS PGC1a acetylation, AlphaScreen anti-acetyl-lysine; with virally co-expressed GCN5 acetyltransferase; inhibition, % at 15.6 µM; 350,000 tested, 0.17% active;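 active = every replicate shows inhibition of at least 40%; inconclusive = mean inhibition at least 40% but some replicate below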;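 also: 0% = neutral control wells and 100% = positive control wells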
PglD inh = blocks C. jejuni PglD acetyltransferase activity | inhibition, % at 12.5 µM | purified PglD enzyme, DTNB colorimetric CoA detection | 360,000 tested, 0.098% active; in the data active = inhibition above about 16%, passing the limit was not always enough; inconclusive = no clear call, values can overlap the other calls
FN deposit inh = fibronectin deposition inhibition; AH1F fibroblasts, Alexa488-fibronectin deposition fluorescence, overnight; inhibition, % at 12.6 µM; 350,000 tested, 0.086% active; AID 743247;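 active = mean inhibition across replicates of 30% or more, regardless of how many single replicates reach that level; inconclusive = mean under 30% yet at least half of replicates reach 30%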;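 also: positive control wells lacked labelled fibronectin entirely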
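test system = AH1F fibroblasts assembling fluorescent fibronectin matrix | quantity = 10000 AH1F cells per well | buffer or medium = DMEM plus 2% serum, read in PBS | doses = single dose, pinned | incubation = 1 h cell attachment, overnight exposure to compound and label | detection = fluorescence at 485 nm excitation, 525 nm emission | read-out basis = inhibition from reduced deposited-fibronectin fluorescence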
Env fusion inh = inhibitors of HIV Env-mediated cell fusion. 360,000 tested, 1.1% active. AID 651610. HeLa-JRFL Env/CEM21 cell fusion, luciferase. inhibition, % at 12.3 µM;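 active = mean replicate inhibition score of at least 50 and every replicate individually at or above 50; inconclusive = only one of the two criteria met; inactive = mean below 50 and not all replicates reaching 50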;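 also: 0% = plate neutral controls and 100% = maraviroc near 300 nM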
The depositor's hits bear a star; ? = inconclusive; . = not tested or not shown; [ ] = dose if it differs, or a comment. Rows were chosen to be rich in hits. Some 3.5% of all compounds tested hit in one or more screens of this group.

SMILES	Ecoli rRNA inh	DENV2 CPE	PGC1a acetyl inh	PglD inh	FN deposit inh	Env fusion inh
COCC(=O)Nc1ccc2c(c1)[C@@H]1C[C@@H](CC(=O)NC3CCCCC3)O[C@H](CO)[C@@H]1O2	0	2	0	1	4	-16[16.7 µM]
COc1ccc(Nc2ccnc3ccccc23)cc1	.	.	51*	.	.	.
Cc1ccc(-c2csc3ncnc(NCCN4CCOCC4)c23)cc1	.	.	28	-28	-1	?
COc1ccc(/C=C/C(=O)Nc2ccccc2C(=O)O)cc1	-36*	-4	.	-6	10	-15
Cn1c(N)c(C(=O)COC(=O)/C=C/c2ccccc2)c(=O)n(C)c1=O	-20*	?	4	0	11	-3
COC(=O)C1=C(C)N(Cc2ccccc2C(F)(F)F)C(=NCc2ccccc2)NC1CCc1ccccc1 (stereo not drawn)	-41	91*	.	.	2	-117
CC(=O)N(C)C[C@H]1Oc2cc(-c3cncnc3)ccc2S(=O)(=O)N([C@H](C)CO)C[C@H]1C	2	5	8	-2	-13	17[16.7 µM]
CC[C@@]1(C(=O)OC)N[C@H](CN(C)C(C)=O)[C@@H]2C(=O)N(Cc3ccccc3)C(=O)[C@@H]21	14	-2	.	1	-6	18
CCc1ccc([C@@H]2CC=C(C(=O)O)CN2S(=O)(=O)c2ccc(C)cc2)cc1	-23*	?	3	-4	-4	-20
O=C(c1ccncc1)N1C[C@H]2[C@@H](c3ccccc31)[C@H](CO)N2C(=O)c1ccccc1F	5	43*	2	2	.	.
CCCC(=O)Nc1ccc2c(c1)C(=O)N(C)C[C@@H](OC)[C@@H](C)CN(C(=O)CC1CC1)[C@@H](C)CO2	0	1	7	4	-10	-10[16.7 µM]
C[C@H](CO)N1C[C@H](C)[C@@H](CN(C)S(=O)(=O)c2ccccc2)Oc2ncc(-c3cccc(C(=O)N(C)C)c3)cc2C1=O	-16	0	-1	1	-6	-3[16.7 µM]
COC(=O)C1=C(C)N(C)C(=NCc2ccc(C(F)(F)F)cc2)NC1c1ccc(C(F)(F)F)cc1 (stereo not drawn)	-43	-4	.	.	-3	32
COc1ccc(CNC(=O)C[C@@H]2CC[C@@H]3[C@@H](COc4ccc(NC(C)=O)cc4C(=O)N3C)O2)cc1	1	10	-2	-1	-17	-15[16.7 µM]
C[C@@H]1CN([C@@H](C)CO)C(=O)Cc2cc(NS(=O)(=O)c3ccccc3)ccc2O[C@H]1CN(C)C(=O)Nc1cccc2ccccc12	2	-9	3	1	.	2[16.7 µM]
CC(=O)Oc1ccccc1C(=O)OCO/N=[N+](\[O-])N1CCCC1	.	0	-8	-8	.	7[16.7 µM]
CCN(CC(=O)Nc1cc(Cl)ccc1C)C(=O)c1ccc(=O)n(Cc2ccccc2)n1	2	2	.	1	-1	110*
O=C(CN1C(=O)c2ccccc2S1(=O)=O)c1ccccc1Cl	10	-4	.	-2	.	83*
Cc1c(C(=O)Cc2ccccc2)n(C)c2ccccc12	-26*	.	17	.	-7	14
COc1ccc(S(=O)(=O)Nc2ccc3c(c2)C(=O)N([C@@H](C)CO)C[C@H](C)[C@H](CN(C)S(=O)(=O)c2ccc(OC)cc2)O3)cc1	-6	-10	5	3	.	4[16.7 µM]
C[C@H]1CN([C@@H](C)CO)C(=O)c2cc(NC(=O)CCC(F)(F)F)ccc2O[C@H]1CN(C)S(=O)(=O)c1ccc(F)cc1	3	13	-1	0	5	-9[16.7 µM]
COC(=O)C1=C(C)N(Cc2ccccc2C(F)(F)F)C(=NCc2ccc(C(F)(F)F)cc2)NC1CCc1ccccc1 (stereo not drawn)	-9	4	.	.	3	-36
NNc1nc2c(Cl)ccc(Cl)c2s1	-26*	-12	-8	3	-3	-66
COc1ccc(NC(=O)Nc2ccc3c(c2)C(=O)N([C@@H](C)CO)C[C@H](C)[C@H](CN(C)Cc2ccc4c(c2)OCO4)OCCCC[C@H](C)O3)cc1	2	-10	9	-1	.	83*[16.7 µM]
CCC[C@@H]1C[C@@H](C(=O)NC(C(C)Cl)[C@H]2O[C@H](SC)[C@H](O)[C@@H](O)[C@H]2O)N(C)C1 (stereo partly drawn)	.	-11	4	7	-10	-13
SMILES	Ecoli rRNA inh	DENV2 CPE	PGC1a acetyl inh	PglD inh	FN deposit inh	Env fusion inh
CCOC(=O)CSc1nnc(-c2cc(OC)c(OC)c(OC)c2)o1	1	2	-4	.	21	-20
CCn1c(SCC(=O)N2CCN(c3ccccc3)CC2)nnc1-c1cc2cc(Cl)ccc2o1	.	.	6	3	.	68*
Cc1ccc(-c2cnc3c(c2)C(=O)N([C@H](C)CO)C[C@H](C)[C@H](CN(C)CC2CCOCC2)O3)cc1	2	5	0	-1	.	2[16.7 µM]
CO[C@H]1CN(C)C(=O)c2ccc(NC(=O)NC(C)C)cc2OC[C@@H](C)N(S(C)(=O)=O)C[C@@H]1C	2	43*	14	.	0	.
CO[C@@H]1CN(C)C(=O)c2ccc(NS(=O)(=O)c3cccc(F)c3)cc2OC[C@@H](C)N(C(=O)Cc2cccnc2)C[C@H]1C	0	82*	3	-2	-4	.
CC(=O)Nc1ccc(NC(=O)C2Cc3c(-c4cccc(NC(C)=O)c4)ccnc3O2)cc1 (stereo not drawn)	3	?	.	-3	8	-5
Cc1ccc(NC(=S)Nc2ccc3cn[nH]c3c2)cc1C	.	.	.	.	2	-2
C[C@H](CO)N1C[C@H](C)[C@H](CN(C)S(=O)(=O)c2ccccc2)Oc2cc(-c3cccc(F)c3)ccc2S1(=O)=O	2	-12	3	0	.	83*[16.7 µM]
CCOC(=O)c1c(CSc2ccccc2)oc2cc(Br)c(O)c(CN(C)C)c12	-15	4	-14	.	-11	127*
C[C@@H]1CN([C@@H](C)CO)C(=O)Cc2cc(NS(=O)(=O)c3ccc(F)cc3)ccc2O[C@H]1CN(C)Cc1ccc(C(F)(F)F)cc1	-3	-4	7	-2	-11	56*[16.7 µM]
COc1ccccc1NCC(O)COc1ccc(C(C)(C)C)cc1 (stereo not drawn)	-39*	18	.	.	11	7
COc1ccc(CNC(=O)Nc2ccc([N+](=O)[O-])cc2)cc1	0	9	1	6	8	-19
C[C@@H]1CN([C@@H](C)CO)C(=O)Cc2cc(NC(=O)Cc3cn(C)c4ccccc34)ccc2O[C@@H]1CN(C)Cc1ccc(C(F)(F)F)cc1	-1	77*	-6	4	-5	-157[16.7 µM]
C[C@H]1CN([C@@H](C)CO)S(=O)(=O)c2ccc(-c3ccc(C#N)cc3)cc2O[C@@H]1CN(C)C	-1	-6	-5	2	.	-8[16.7 µM]
COC(=O)C(C)Oc1cc(OC(C)C(=O)OC)c2c(-c3ccccc3)cc(=O)oc2c1 (stereo not drawn)	-24*	2	.	8	11	3
N#CCC(=O)Nc1ccc(C(=O)OCC(=O)Nc2ccc3ccccc3c2)cc1	-18*	-6	5	.	-6	-9
CO[C@@H](CN(C)C(=O)c1cc(Cl)cc(Cl)c1)[C@@H](C)CN(C(=O)Nc1ccc(F)cc1)[C@H](C)CO	-2	19	3	2	4	.
O=c1oc(-c2ccccc2NS(=O)(=O)c2ccc(F)cc2)nc2ccccc12	-32*	1	25	2	-4	12
CC(C)NC(=O)N1C[C@@H]2[C@H](c3ccccc31)[C@@H](CO)N2C(=O)c1ccccc1	4	29*	3	0	.	.
